# Rows were chosen to be rich in hits. Some 3% of all compounds tested hit in one or more screens of this group.
# SENP6 block = blocks the human protease SENP6 | Recombinant SENP6 catalytic domain, aminoluciferin luminescence | inhibition, % at 10 µM | 330,000 tested, 1.8% active | AID 2599;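 active = inhibition above about 50% at the single tested dose, limit read from the data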;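 also: plate controls were DMSO wells with enzyme for no effect and DMSO wells lacking enzyme for full effect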
# SENP8 block-1 = SENP8 protease inhibition; Q96LD8; purified SENP8, Z-RLRGG-aminoluciferin cleavage, luminescence; inhibition, % at 10 µM; 330,000 tested, 1.2% active; AID 2540; in the data active = inhibition above about 50%
# SENP8 block-2 = SENP8 (human) protease inhibition | 360,000 tested, 0.64% active | recombinant SENP8, Nedd8 substrate fluorescence | inhibition, % at 20 µM; in the data active = inhibition mostly above about 40%, no sharp cut-off; inactive = mostly below about 27%
# Apaf1 inhib = blocks human Apaf-1 apoptosome activity; reconstituted apoptosome caspase-3 activity, DEVD-Rh110 fluorescence; inhibition, % at 20 µM; 330,000 tested, 0.71% active; AID 489030; active = inhibition of at least 40% at 20 µM;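 also: plate controls were DMSO wells for no effect and DEVD-CHO caspase inhibitor wells for full effect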
#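 Material: cell-free apoptosome with Apaf-1, procaspase-3 and caspase-9; Buffer or medium: Hepes pH 7.5 with detergent and BSA; Reagent: cytochrome c trigger plus (Z-DEVD)2-Rh110 caspase-3 substrate; Times: compound with Apaf-1, dATP, procaspase-3 30 min, then 50 min reaction, room temperature; Technique: Rh110 fluorescence intensity.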
# SENP7 inh = inhibitors of human SENP7 protease | recombinant SENP7, Z-RLRGG-aminoluciferin luminescence, 40 min | inhibition, % at 5 µM | 330,000 tested, 1.5% active | AID 434973;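 active = inhibition above about 50% at the single test dose, limit read from the data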;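 also: plate controls were DMSO with enzyme for no effect and no enzyme buffer wells for full effect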
# UBC13 inh = blocks human UBC13 polyubiquitin chain formation; P61088; TR-FRET; inhibition, % at 20 µM; 330,000 tested, 0.47% active; in the data active = inhibition above about 45%, passing the limit was not always enough
# SENP8 confirm = human SENP8 inhibition, confirmed; inhibition, % at 12.5 µM; Recombinant SENP8, Z-RLRGG-aminoluciferin luminescence, 60 min; shares compounds with SENP7 inh; 6,200 tested, 40% active;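 active = mean inhibition across replicates above about 50%, limit read from the data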
# SENP6 conf = human SENP6 inhibition, confirmed. shares compounds with SENP7 inh. recombinant SENP6, Z-RLRGG-aminoluciferin luminescence. inhibition, % at 12.5 µM. 6,200 tested, 58% active
# SENP7 conf = human SENP7 inhibition, confirmed. 6,200 tested, 69% active. inhibition, % at 12.5 µM. AID 488917. recombinant SENP7, Z-RLRGG-aminoluciferin luminescence, 40 min. shares compounds with SENP7 inh
# Casp3 select = caspase-3 inhibition (SENP selectivity assay); shares compounds with SENP7 inh; purified caspase-3, Z-DEVD-aminoluciferin luminescence, 60 min; inhibition, % at 12.5 µM; 6,200 tested, 60% active; AID 488918;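 active = mean inhibition above about 50%, limit read from the data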;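 also: plate controls were enzyme with DMSO for no effect and wells without caspase-3 for full effect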
# Luc interf = counter-screen for SENP inhibitors: luminescence interference; shares compounds with SENP7 inh; Pre-incubated SENP8/Z-RLRGG-aminoluciferin, luciferase luminescence interference; inhibition, % at 12.5 µM; 6,200 tested, 39% active;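 active = mean inhibition above about 50% when retested at one dose, limit read from the data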;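 also: plate controls were DMSO wells with completed reaction for no effect and substrate without enzyme for full effect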
# Active calls of the source: *; i = inactive; · = not tested or not shown.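 The calls were made as follows, unless noted: active = mean inhibition above about 50% in the one-dose retest (limit read from the data); inactive = the rest.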
SMILES,SENP6 block,SENP8 block-1,SENP8 block-2,Apaf1 inhib,SENP7 inh,UBC13 inh,SENP8 confirm,SENP6 conf,SENP7 conf,Casp3 select,Luc interf
Cc1oc(-c2ccc(Cl)cc2)cc1C(=O)O,96.3*,97.1*,4.1,4.1,94.2*,-0.1,98.7*,99.7*,102.2*,92.3*,90.8*
CCOC(=O)CSC1=NC(=O)/C(=C\c2ccc(OC(C)=O)cc2)S1,71.9*,47.3,22.5,-3.6,78.2*,18.4,56.9*,52.0*,73.4*,40.8,77.1*
Cc1ccc(-c2noc(COC(=O)c3ccco3)n2)cc1,78.2*,62.8*,14.8,0.5,68.0*,4.0,76.3*,76.3*,94.6*,71.5*,68.1*
O=C(Nc1ccc2c(c1)CCC2)c1cccc(F)c1,87.5*,76.5*,8.6,0.8,92.0*,6.2,91.0*,91.2*,99.6*,87.9*,89.8*
O=c1cc(-c2ccccc2)oc2cc(O)c(O)c(O)c12,5.5,10.3,0.5,8.0,-3.1,0.2,·,·,·,·,·
O=C(Nc1nnc(SCC(=O)N2CCCCC2)s1)c1ccccc1F,99.2*,-13.2,-2.6,6.0,-6.2,-6.7,-6.0,-9.9,-12.1,1.2,2.6
c1coc(CNc2c3c(nc4ncnn24)CCCC3)c1,-18.7,1.1,-0.7,8.5,1.5,1.9,·,·,·,·,·
C#CCOCCOCCOCCNc1nc(N2CCN(C(=O)CCCCCCCCCCNC(=O)[C@H](CO)n3cc(CCCSC)nn3)CC2)nc(N2CCN(C(=O)CCCCCCCCCCNC(=O)[C@H](CO)n3cc(CCCSC)nn3)CC2)n1,1.3,15.0,17.2,25.6,-1.9,2.6,·,·,·,·,·
CCN1CCN(c2ccc(NC(=O)c3cccc(OCc4ccccc4)c3)cc2)CC1,56.2*,16.1,6.8,15.1,24.1,14.6,0.5,-3.2,8.3,9.2,3.6
CCOC(=O)[C@]12CCCC=C1N(Cc1cccc3ccccc13)C(=O)[C@H](CC(=O)NCCCOC)C2,·,·,2.8,·,·,·,·,·,·,·,·
CCCCOCCCNC(=O)C[C@@H]1C[C@@]2(C(=O)OC)CC(C)(C)CC=C2N(Cc2ccccc2)C1=O,·,·,17.4,·,·,·,·,·,·,·,·
N#CCSc1nnc2sc3ccccc3n12,-14.2,-1.9,7.4,-0.7,87.1*,-0.5,9.2,9.4,-9.0,-3.2,0.1
O=C(/C=C/Nc1ccc(F)cc1F)c1ccco1,87.0*,87.5*,-167.5,3.0,89.8*,2.7,90.6*,96.6*,101.2*,96.1*,85.3*
COC(=O)c1cccc(NC(=O)c2cccc(OC)c2)c1,85.4*,65.1*,38.5,3.7,83.9*,-6.5,68.6*,71.1*,94.1*,85.3*,77.5*
Cc1ccccc1S(=O)(=O)N1C[C@@H]2C(C(=O)C[C@@H]3C(=O)N(C)C(=O)[C@@H]32)[C@@H]1c1ccc(Cl)cc1 (stereo not given in full),·,·,12.1,·,·,·,·,·,·,·,·
Cc1cccc(CS(=O)(=O)c2ncc(Cl)c(C(=O)Nc3c(C)cccc3C)n2)c1,-8.8,-4.5,2.6,4.3,4.2,-6.5,·,·,·,·,·
COc1cccc(C(=O)Nc2nnc(SCC(=O)Nc3ccc(NC(C)=O)cc3)s2)c1,69.9*,54.8*,-30.1,-4.9,49.2,-9.7,32.3,60.7*,86.4*,67.1*,11.9
Cc1ccc2nc(-c3ccc(O)c(O)c3)cn2c1,71.5*,42.0,-443.7,2.6,56.7*,-8.1,68.6*,67.4*,90.3*,84.3*,72.2*
COc1ccc(-c2cc3ccc(OCc4nn[nH]n4)cc3oc2=O)cc1OC,75.9*,50.7*,-301.4,4.2,65.2*,12.5,66.8*,66.2*,90.6*,84.8*,72.2*

# Compound activity: PubChem BioAssay, Sanford-Burnham Center for Chemical Genomics
